From ChEMBL document CHEMBL1125363, “Novel piperidine sigma receptor ligands as potential antipsychotic drugs” (J Med Chem, 1992)

Assays:
D(2) dopamine receptor = D(2) dopamine receptor (Mus musculus, UniProt P61168); test: In vitro binding affinity towards dopamine receptor D2
Mus musculus [1] = species: Mus musculus; test: Oral potency tested by using anti-mescaline test; format: functional
How it was run: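 Mice; mescaline was given to evoke hallucinogen-type behaviour, and the test compound was dosed orally to antagonise it. Potency is the ED50 in mg/kg po. Some ED50s are the average of three measurements.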

[2] = biological target: Sigma non-opioid intracellular receptor 1 (Mus musculus, UniProt O55242); test: In vitro binding affinity for the mouse sigma opioid receptor
Chain of Sigma non-opioid intracellular receptor 1 (O55242 whole entry): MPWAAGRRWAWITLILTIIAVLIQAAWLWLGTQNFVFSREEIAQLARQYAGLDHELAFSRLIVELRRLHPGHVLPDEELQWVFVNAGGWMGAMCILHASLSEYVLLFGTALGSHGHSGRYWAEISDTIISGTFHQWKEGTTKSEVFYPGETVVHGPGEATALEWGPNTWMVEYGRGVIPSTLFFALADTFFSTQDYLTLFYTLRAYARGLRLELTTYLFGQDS

[3] = biological target: Serotonin 2 (5-HT2) receptor (Mus musculus, UniProt Q02152+P34968+P35363); test: In vitro binding affinity for serotonin 5-hydroxytryptamine (5-HT) 2 receptors; format: protein assay
Mus musculus [4] = species: Mus musculus; test: Potency was tested using Anti mescaline test(Intra peritoneal); format: functional
How it was run: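 Mouse mescaline-antagonism test with the test compound given intraperitoneally. Read-out is the ED50 in mg/kg ip.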

Rattus norvegicus = species: Rattus norvegicus; test: Oral potency tested using 5HTP induced head twitch test; format: functional
[5] = Oral potency by using Anti aggression test; format: functional
How it was run: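 Mice were held in prolonged isolation, then exposed to intruders. The aggressive response was scored after oral dosing of the test compound. Potency is the ED50 in mg/kg po.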

Mus musculus [6] = species: Mus musculus; test: Oral potency tested using apomorphine induced climbing test; format: functional

Chain of D(2) dopamine receptor (P61168 whole entry): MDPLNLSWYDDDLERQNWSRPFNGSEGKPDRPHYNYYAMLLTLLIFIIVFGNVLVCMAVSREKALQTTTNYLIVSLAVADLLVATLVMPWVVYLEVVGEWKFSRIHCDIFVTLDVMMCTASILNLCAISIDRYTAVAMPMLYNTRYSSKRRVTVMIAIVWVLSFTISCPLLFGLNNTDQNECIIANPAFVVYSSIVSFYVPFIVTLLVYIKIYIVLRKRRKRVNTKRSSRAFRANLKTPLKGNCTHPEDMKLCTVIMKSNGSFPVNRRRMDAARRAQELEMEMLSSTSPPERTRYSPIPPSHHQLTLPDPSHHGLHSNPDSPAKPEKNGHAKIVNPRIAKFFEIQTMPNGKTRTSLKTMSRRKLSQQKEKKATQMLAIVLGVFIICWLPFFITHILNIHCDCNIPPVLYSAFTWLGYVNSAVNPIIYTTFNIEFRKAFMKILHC

IC50 (D(2) dopamine receptor) | Ki [2] | Ki [3] | SMILES | ED50 (Mus musculus [1]) | ED50 (Mus musculus [4]) | ED50 (Rattus norvegicus) | ED50 [5] | ED50 (Mus musculus [6])
4670 nM | 10 nM | > 1000 nM | O.O=C(CC1CCN(Cc2ccccc2)CC1)c1ccc(C(F)(F)F)cc1 | > 10 mg/kg | – | – | – | –
> 10000 nM | 31 nM | 438 nM | O.O=C(CC1CCN(Cc2ccccc2)CC1)c1ccc(CO)cc1 | > 30 mg/kg | – | – | – | –
26000 nM | 3.5 nM | 287 nM | COc1ccc(COCC2CCN(Cc3ccccc3)CC2)cc1.O=C(O)/C=C\C(=O)O | > 30 mg/kg | – | – | – | –
3900 nM | 2 nM | 272 nM | Fc1ccc(COCC2CCN(Cc3ccccc3)CC2)cc1.O=C(O)/C=C\C(=O)O | 14 mg/kg | – | – | – | –
715 nM | 8 nM | 208 nM | CSc1ccc(C(=O)CC2CCN(Cc3ccccc3)CC2)cc1 | > 30 mg/kg | – | – | – | –
10 nM | 9 nM | 3.3 nM | O=C(CC1CCN(CCc2ccc(C(F)(F)F)cc2)CC1)c1ccc(F)cc1 | < 10 mg/kg | – | – | – | –
560 nM | 4 nM | 24 nM | Fc1ccc(COCC2CCN(CCc3ccccc3)CC2)cc1.O=C(O)/C=C\C(=O)O | 15 mg/kg | – | – | – | –
> 10000 nM | 3 nM | 55 nM | COc1ccc(OCC2CCN(Cc3ccccc3)CC2)cc1 | > 30 mg/kg | – | – | – | –
3330 nM | 31 nM | > 100 nM | O.OC(CC1CCN(Cc2ccccc2)CC1)c1ccc2ccccc2c1 (stereo unspecified) | > 10 mg/kg | – | – | – | –
1850 nM | 20 nM | 47 nM | O.O=C(O)/C=C\C(=O)O.c1ccc(CN2CCC(COCc3ccc(-c4ccccc4)cc3)CC2)cc1 | – | 10 mg/kg | – | – | –
> 10000 nM | 5 nM | > 10000 nM | O.O=C(O)/C=C\C(=O)O.c1ccc(CN2CCC(COc3cccnc3)CC2)cc1 | > 30 mg/kg | – | – | – | –
3720 nM | 5 nM | 446 nM | O.OC(CC1CCN(Cc2ccccc2)CC1)c1cccs1 (stereo unspecified) | > 30 mg/kg | – | – | – | –
839 nM | 3.2 nM | 260 nM | O=C(O)/C=C\C(=O)O.c1ccc(CCCOCC2CCN(Cc3ccccc3)CC2)cc1 | – | < 10 mg/kg | – | – | –
1340 nM | 18 nM | > 1000 nM | O.O=C(CC1CCN(Cc2ccccc2)CC1)c1ccc(O)cc1 | > 30 mg/kg | – | – | – | –
> 10000 nM | 20 nM | 187 nM | COc1ccc(C(O)CC2CCN(Cc3ccccc3)CC2)cc1.Cl (stereo unspecified) | > 30 mg/kg | – | – | – | –
870 nM | 2 nM | 28 nM | Cl.Fc1ccc(OCC2CCN(Cc3ccccc3)CC2)cc1.O | 4 mg/kg | – | – | 8.2 mg/kg | > 30 mg/kg
6750 nM | 4.5 nM | 939 nM | CC(C)(C)c1ccc(COCCC2CCN(Cc3ccccc3)CC2)cc1.Cl | – | > 10 mg/kg | – | – | –
4210 nM | 8.3 nM | 137 nM | Cl.Clc1ccc(OCC2CCN(Cc3ccccc3)CC2)cc1 | 8 mg/kg | – | > 10 mg/kg | 10 mg/kg | –
1850 nM | 26 nM | 186 nM | Cl.c1ccc(CCCCCOCC2CCN(Cc3ccccc3)CC2)cc1 | – | > 10 mg/kg | – | – | –
6300 nM | 5.6 nM | 311 nM | Cl.c1ccc(CN2CCC(COc3ccc4ccccc4n3)CC2)cc1 | – | < 10 mg/kg | – | – | –
1800 nM | 55 nM | 1883 nM | Br.COc1ccc(C(=O)CC2CCN(CC3CC3)CC2)cc1 | – | > 10 mg/kg | – | – | –
> 10000 nM | 4 nM | > 1000 nM | Cl.c1ccc(COCC2CCN(Cc3ccccc3)CC2)cc1 | – | > 10 mg/kg | – | – | –
220 nM | 11 nM | 12 nM | Br.O=C(CC1CCN(CCC2CC2)CC1)c1ccc(F)cc1 | < 10 mg/kg | – | – | – | –
789 nM | 3 nM | 360 nM | Cl.O.OC(Cc1ccc(F)cc1)C1CCN(Cc2ccccc2)CC1 (stereo unspecified) | 5 mg/kg | – | – | > 30 mg/kg | > 30 mg/kg
970 nM | 15 nM | > 10000 nM | COC(=O)c1ccc(COCC2CCN(Cc3ccccc3)CC2)cc1.Cl.O | > 30 mg/kg | – | – | – | –
818 nM | 14 nM | > 1000 nM | Cl.Fc1ccc(COCC2CCN(Cc3ccc(-c4ccccc4)cc3)CC2)cc1 | – | > 10 mg/kg | – | – | –
4340 nM | 2 nM | 224 nM | Cl.c1ccc(CCCCOCC2CCN(Cc3ccccc3)CC2)cc1 | – | > 10 mg/kg | – | – | –

Continued, compound first:

SMILES | IC50 (D(2) dopamine receptor) | Ki [2] | Ki [3] | ED50 (Mus musculus [1]) | ED50 (Mus musculus [4]) | ED50 (Rattus norvegicus) | ED50 [5] | ED50 (Mus musculus [6])
O=C(CC1CCN(CCc2ccccc2)CC1)c1ccc(F)cc1 | 42 nM | 8 nM | 8 nM | 4.1 mg/kg | – | – | – | –
Fc1ccc(COCC2CCN(Cc3ccncc3)CC2)cc1.O=C(O)/C=C/C(=O)O | > 10000 nM | 2 nM | – | – | < 10 mg/kg | – | – | –
O.O=C(CC1CCN(CCc2c[nH]c3ccccc23)CC1)c1ccc(F)cc1 | 7 nM | 26 nM | 3.6 nM | < 10 mg/kg | – | – | – | –
CS(=O)(=O)c1ccc(OCC2CCN(CC3CC3)CC2)cc1 | > 10000 nM | 53 nM | 1135 nM | > 30 mg/kg | – | – | – | –
O=C(O)/C=C\C(=O)O.c1ccc(CCCOC2CCN(Cc3ccccc3)CC2)cc1 | 8100 nM | 2 nM | – | – | < 10 mg/kg | – | – | –
Fc1ccc(CN2CCC(COc3ccc(F)cc3)CC2)cc1 | 1070 nM | 8 nM | 38 nM | 5.9 mg/kg | – | – | – | –
O.OCc1ccc(OCC2CCN(CC3CC3)CC2)cc1 | > 10000 nM | 35 nM | > 100 nM | > 30 mg/kg | – | – | – | –
O=S(=O)(CC1CCN(CCC2CC2)CC1)c1ccc(F)cc1 | > 10000 nM | 28 nM | 745 nM | 6.4 mg/kg | – | – | – | –
O.c1ccc2c(OCC3CCN(CC4CC4)CC3)ccnc2c1 | 4850 nM | 50 nM | > 100 nM | 19.2 mg/kg | – | – | – | –
Fc1ccc(-c2ccc(OCC3CCN(CC4CC4)CC3)cc2)cc1 | > 10000 nM | 83 nM | 396 nM | < 30 mg/kg | – | – | – | –
c1ccc(OCC2CCN(CC3CC3)CC2)cc1 | 3170 nM | 7 nM | 53 nM | 30 mg/kg | – | – | – | –
O.c1ccc2cc(OCC3CCN(CC4CC4)CC3)ccc2c1 | 2960 nM | 5 nM | > 100 nM | – | > 10 mg/kg | – | – | –
O.O=C(Cc1ccc(F)cc1)C1CCN(Cc2ccncc2)CC1.O=C(O)/C=C\C(=O)O | > 10000 nM | 7 nM | 1705 nM | 10 mg/kg | – | 28 mg/kg | 38 mg/kg | –
c1ccc(Oc2ccc(OCC3CCN(CC4CC4)CC3)cc2)cc1 | > 10000 nM | 24 nM | 584 nM | > 30 mg/kg | – | – | – | –
O=C(O)/C=C\C(=O)O.c1ccc(CN2CCC(COC3CC3)CC2)cc1 | > 10000 nM | 2 nM | > 10000 nM | > 30 mg/kg | – | – | – | –
Fc1ccc(OCC2CCN(CCC3CC3)CC2)cc1.O=C(O)/C=C/C(=O)O | 428 nM | 3 nM | – | 3.1 mg/kg | – | < 10 mg/kg | 4.5 mg/kg | –
c1cc2cc(OCC3CCN(CC4CC4)CC3)ccc2[nH]1 | 2350 nM | 34 nM | 112 nM | < 30 mg/kg | – | – | – | –
CN(C)c1cccc(OCC2CCN(CC3CC3)CC2)c1.O | 7330 nM | 5 nM | 1158 nM | – | < 10 mg/kg | – | – | –
Fc1ccc(OCC2CCN(Cc3ccc4ccccc4c3)CC2)cc1 | 4340 nM | 51 nM | 118 nM | 1.7 mg/kg | – | – | – | –
N#Cc1ccc(OCC2CCN(CC3CC3)CC2)cc1 | > 10000 nM | 10 nM | 2818 nM | 1.7 mg/kg | – | 29 mg/kg | 2.6 mg/kg | –
Cl.Fc1ccc(COCC2CCN(Cc3ccc(Cl)cc3)CC2)cc1 | – | 2 nM | 281 nM | – | < 10 mg/kg | – | – | –
Cl.Clc1ccc(OCC2CCN(CC3CC3)CC2)c(Cl)c1 | 111 nM | 4 nM | 32 nM | 2.9 mg/kg | – | – | – | –
Cl.Fc1ccc(COCC2CCN(CC3CCCCC3)CC2)cc1 | 3350 nM | 3 nM | 127 nM | > 10 mg/kg | – | – | – | –
Cl.Fc1ccc(COCC2CCN(Cc3ccc4ccccc4c3)CC2)cc1 | 305 nM | – | 251 nM | – | > 10 mg/kg | – | – | –
Cl.Fc1c(F)c(F)c(OCC2CCN(CC3CC3)CC2)c(F)c1F | 5680 nM | 10 nM | 3356 nM | 26.2 mg/kg | – | – | – | –
Cl.c1ccc(CN2CCC(COC3CCCCC3)CC2)cc1 | > 10000 nM | 2 nM | 1363 nM | – | < 10 mg/kg | – | – | –
Cl.Fc1ccc(COCC2CCN(Cc3cccc4ccccc34)CC2)cc1 | 219 nM | 22 nM | 25 nM | 12 mg/kg | – | – | – | –
CCCCCN1CCC(COCc2ccc(F)cc2)CC1.Cl | 1320 nM | 9 nM | – | – | < 10 mg/kg | – | – | –
Cl.Fc1ccc(OCC2CCN(CCc3ccc(Cl)cc3)CC2)cc1 | 368 nM | 5 nM | 26 nM | 1.7 mg/kg | – | > 10 mg/kg | 10 mg/kg | –
Br.CC(C)(C)c1ccc(C(=O)CC2CCN(CC3CC3)CC2)cc1.O | 1570 nM | 8 nM | > 1000 nM | > 30 mg/kg | – | – | – | –
